Test results published in ChEMBL document CHEMBL2331272, “Bromotyrosine alkaloids from the Australian marine sponge Pseudoceratina verrucosa” (J Nat Prod, 2013).
pIC50: −log10 of the molar value.

Assays:
[1] = test system: NFF; assay: Cytotoxicity against human NFF cells assessed as inhibition of cell viability at 100 uM after 72 hrs by alamar blue assay; type: functional
Method in brief: (§1)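 NFF fibroblasts grown in DMEM with 10% FBS and penicillin/streptomycin, 37 °C, 5% CO2; 1000 cells/well seeded and adhered overnight. Compounds tested in ten-point series, final 100 μM to 3 nM, 1% DMSO, triplicate wells; 72 h incubation. Readout by Alamar blue (10% final), ex 535/em 590 nm. IC50 by nonlinear regression; IC50 or % inhibition at 100 μM as mean SD, two independent experiments.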

[2] = test system: PC-3; assay: Cytotoxicity against human PC3 cells assessed as inhibition of cell viability at 100 uM after 72 hrs by alamar blue assay; type: functional; conditions: PC-3, 72 h
Method in brief: (§2)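 HeLa and PC3 cells grown in RPMI with 10% FBS and penicillin/streptomycin, 37 °C, 5% CO2; 1000 cells/well adhered overnight. Ten-point dilutions, final 100 μM to 3 nM, 1% DMSO, triplicate; 72 h exposure. Alamar blue added (10% final), fluorescence ex 535/em 590 nm. IC50 by nonlinear regression; IC50 or % inhibition at 100 μM as mean SD of two independent experiments.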

[3] = test system: HeLa; assay: Cytotoxicity against human HeLa cells assessed as inhibition of cell viability after 72 hrs by alamar blue assay; type: functional, cell-based; method in brief: as §2
[4] = test system: NFF; assay: Cytotoxicity against human NFF cells assessed as inhibition of cell viability after 72 hrs by alamar blue assay; type: functional, cell-based; method in brief: as §1
[5] = test system: PC-3; assay: Cytotoxicity against human PC3 cells assessed as inhibition of cell viability after 72 hrs by alamar blue assay; type: functional, cell-based; conditions: PC-3, 72 h; method in brief: as §2
[6] = test system: HeLa; assay: Cytotoxicity against human HeLa cells assessed as inhibition of cell viability at 100 uM after 72 hrs by alamar blue assay; type: functional; method in brief: as §2

| SMILES | inhibition at 100 µM [1] [%] | inhibition at 100 µM [2] [%] | pIC50 [3] | pIC50 [4] | pIC50 [5] | inhibition at 100 µM [6] [%] |
| --- | --- | --- | --- | --- | --- | --- |
| COC1=C(Br)[C@H](O)[C@@]2(C=C1Br)CC(C(=O)NCC(O)c1cc(Br)c(OC[C@H]3CNC(=O)O3)c(Br)c1)=NO2 (stereo not given in full) [FOSTULARIN 2] | 68 | 73 | 4.40 |  |  |  |
| COc1ccc(C/C(=N\O)C(=O)NC[C@@H](O)c2cc(Br)c(OCCCN(C)C)c(Br)c2)cc1Br |  |  | 4.72 | 4.80 | 5.31 |  |
| COC1=C(Br)[C@H](O)[C@@]2(C=C1Br)CC(C(=O)NCC(O)c1cc(Br)c(OC[C@H](O)CNC(=O)C3=NO[C@]4(C=C(Br)C(OC)=C(Br)[C@@H]4O)C3)c(Br)c1)=NO2 (stereo not given in full) [FOSTULARIN 3] | 48 | 60 |  |  |  | 46 |
| CN(C)CCCOc1c(Br)cc([C@H]2CNC(=O)O2)cc1Br | 29 | 35 |  |  |  | 44 |
| COC1=C(Br)[C@H](O)[C@@]2(C=C1Br)CC(C(=O)NCCCc1cnc(N)[nH]1)=NO2 [AEROPHOBIN 2] | 25 | 66 |  |  |  | 20 |
